# Reference: the RNAGym collection of RNA variant scans (doi:10.1002/anie.201605470)
# B1: Osa-1-4 twister ribozyme (parent)
# chain: CCGCCUAACACUGCCAAUGCCGGUCCCAAGCCCGGAUAAAAGUGGAGGGGGCGG
# Variants of: B1
# Test: self-cleavage, relative activity (ratio to wild type); higher = more cleavage; co-transcriptional
# Method in brief: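 A DNA template encoding a 54-nucleotide twister ribozyme from Oryza sativa was made so that each of the 48 positions downstream of the cleavage site carried 97 % wild-type base and 1 % of each other base. Transcription in vitro ran for 2 h at 37 °C, during which the ribozyme could cleave itself. Reverse transcription used a template-switching oligonucleotide, and the products were PCR-amplified and deep-sequenced. Each read was scored as cleaved or uncleaved by whether upstream sequence was present, and relative activity is the fraction cleaved normalised to wild type.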
row,Variant,self-cleavage
1,CCGCCUAAGACUGCCAAUGCCGGUCCCAAUCCCGGAUAAAAGUGGAGGGGGCGG [C9G G30U],0.04
2,CCGCCUAAGACUGCCAAUGCCGGUCCCAACCCCGGAUAAAAGUGGAGGGGGCGG [C9G G30C],0.04
3,CCGCCUAAGACUGCCAAUGCCGGUCCCAAACCCGGAUAAAAGUGGAGGGGGCGG [C9G G30A],0.02
4,CCGCCUAAUACUGCCAAUGCCGGUCCCAAGCCCGGAUAAAAGUGGAGGGAGCGG [C9U G50A],0.28
5,CCGCCUAAGACUGCCAAUGCCGGUCCCAAGCCCUGAUAAAAGUGGAGGGGGCGG [C9G G34U],0.12
6,CCGCCUAAGACUGCCAAUGCCGGUCCCAAGCCCAGAUAAAAGUGGAGGGGGCGG [C9G G34A],0.29
7,CCGCCUAAGACUGCCAAUGCCGGUCCCAAGCCCCGAUAAAAGUGGAGGGGGCGG [C9G G34C],0.3
8,CCGCCUAAGACUGCCAAUGCCGGUCCCAAGCCCGGAUAAAAGUGGAGAGGGCGG [C9G G48A],0.07
9,CCGCCUAAGACUGCCAAUGCCGGUCCCAAGCCCGGAUAAAAGUGGAGCGGGCGG [C9G G48C],0.08
10,CCGCCUAAGACUGCCAAUGCCGGUCCCAAGCCCGGAUAAAAGUGGAGUGGGCGG [C9G G48U],0.06
11,CCGCCUAAGACUGCCAAUGCCGGUCCCAAGCCCGGAUAAAAAUGGAGGGGGCGG [C9G G42A],0.11
12,CCGCCUAAGACUGCCAAUGCCGGUCCCAAGCCCGGAUAAAACUGGAGGGGGCGG [C9G G42C],0.07
13,CCGCCUAAGACUGCCAAUGCCGGUCCCAAGCCCGGAUAAAAUUGGAGGGGGCGG [C9G G42U],0.05
14,CCGCCUAAGACUGCCAAUGCCGGUCCCAAGCCCGGAUAAAAGGGGAGGGGGCGG [C9G U43G],0.21
15,CCGCCUAAGACUGCCAAUGCCGGUCCCAAGCCCGGAUAAAAGCGGAGGGGGCGG [C9G U43C],0.16
16,CCGCCUAAGACUGCCAAUGCCGGUCCCAAGCCCGGAUAAAAGAGGAGGGGGCGG [C9G U43A],0.87
17,CCGCCUAAUACUGCCAAUGCCGGUCCCAAGCCCGGAUAAAAGUCGAGGGGGCGG [C9U G44C],0.67
18,CCGCCUAAUACUGCCAAUGCCGGUCCCAAGCCCGGAUAAAAGUUGAGGGGGCGG [C9U G44U],0.69
19,CCGCCUAAUACUGCCAAUGCCGGUCCCAAGCCCGGAUAAAAGUAGAGGGGGCGG [C9U G44A],0.76
20,CCGCCUAAGACUGCCAAUGCCGGUCCCAAGCCCGGAAAAAAGUGGAGGGGGCGG [C9G U37A],0.76
21,CCGCCUAAGACUGCCAAUGCCGGUCCCAAGCCCGGACAAAAGUGGAGGGGGCGG [C9G U37C],0.94
22,CCGCCUAAGACUGCCAAUGCCGGUCCCAAGCCCGGAGAAAAGUGGAGGGGGCGG [C9G U37G],0.92
23,CCGCCUAAGACUGCCAAUGCCGCUCCCAAGCCCGGAUAAAAGUGGAGGGGGCGG [C9G G23C],0.07
24,CCGCCUAAGACUGCCAAUGCCGUUCCCAAGCCCGGAUAAAAGUGGAGGGGGCGG [C9G G23U],0.04
25,CCGCCUAAGACUGCCAAUGCCGGUCCCAAGCCCGGAUAAAAGUGGAGGGGGCGA [C9G G54A],0.71

row,Variant,self-cleavage
1,CCGCCUAAGACUGCCAAUGCCGGUCCCAAGCCCGGAUAAAAGUGGAGGGGGCGC [C9G G54C],0.77
2,CCGCCUAAGACUGCCAAUGCCGGUCCCAAGCCCGGAUAAAAGUGGAGGGGGCGU [C9G G54U],0.73
3,CCGCCUAAGACUGCCAAUGCCGGUCCCAAGCCCGGAUAAAAGUAGAGGGGGCGG [C9G G44A],0.82
4,CCGCCUAAGACUGCCAAUGCCGGUCCCAAGCCCGGAUAAAAGUUGAGGGGGCGG [C9G G44U],0.95
5,CCGCCUAAGACUGCCAAUGCCGGUCCCAAGCCCGGAUAAAAGUCGAGGGGGCGG [C9G G44C],1.04
6,CCGCCUAAUACUGCCAAUGCCGGUCCCAAUCCCGGAUAAAAGUGGAGGGGGCGG [C9U G30U],0.02
7,CCGCCUAAUACUGCCAAUGCCGGUCCCAAACCCGGAUAAAAGUGGAGGGGGCGG [C9U G30A],0.02
8,CCGCCUAAUACUGCCAAUGCCGGUCCCAACCCCGGAUAAAAGUGGAGGGGGCGG [C9U G30C],0.03
9,CCGCCUAAGACUGCCAAUGCCGGUCCCAAGCCCGGAUAAAAGUGGAUGGGGCGG [C9G G47U],0.07
10,CCGCCUAAGACUGCCAAUGCCGGUCCCAAGCCCGGAUAAAAGUGGAAGGGGCGG [C9G G47A],0.09
11,CCGCCUAAGACUGCCAAUGCCGGUCCCAAGCCCGGAUAAAAGUGGACGGGGCGG [C9G G47C],0.06
12,CCGCCUAAUACUGCCAAUGCCGGUCCCAAGCCCGGAUAAAAGUGGAGGGGGCGG [C9U],0.78
13,CCGCCUAAUACUGCCAAUGCCGGUCCCAAGCCCGGAUAAAAUUGGAGGGGGCGG [C9U G42U],0.04
14,CCGCCUAAUACUGCCAAUGCCGGUCCCAAGCCCGGAUAAAACUGGAGGGGGCGG [C9U G42C],0.04
15,CCGCCUAAUACUGCCAAUGCCGGUCCCAAGCCCGGAUAAAAAUGGAGGGGGCGG [C9U G42A],0.09
16,CCGCCUAAUACUUCCAAUGCCGGUCCCAAGCCCGGAUAAAAGUGGAGGGGGCGG [C9U G13U],0.01
17,CCGCCUAAUACUACCAAUGCCGGUCCCAAGCCCGGAUAAAAGUGGAGGGGGCGG [C9U G13A],0.04
18,CCGCCUAAUACUCCCAAUGCCGGUCCCAAGCCCGGAUAAAAGUGGAGGGGGCGG [C9U G13C],0.01
19,CCGCCUAAGACUGCCAAAGCCGGUCCCAAGCCCGGAUAAAAGUGGAGGGGGCGG [C9G U18A],0.85
20,CCGCCUAAGACUGCCAAGGCCGGUCCCAAGCCCGGAUAAAAGUGGAGGGGGCGG [C9G U18G],0.73
21,CCGCCUAAGACUGCCAACGCCGGUCCCAAGCCCGGAUAAAAGUGGAGGGGGCGG [C9G U18C],0.66
22,CCGCCUAAGACUGCCAAUGCCGGCCCCAAGCCCGGAUAAAAGUGGAGGGGGCGG [C9G U24C],0.1
23,CCGCCUAAGACUGCCAAUGCCGGGCCCAAGCCCGGAUAAAAGUGGAGGGGGCGG [C9G U24G],0.04
24,CCGCCUAAGACUGCCAAUGCCGGACCCAAGCCCGGAUAAAAGUGGAGGGGGCGG [C9G U24A],0.08
